Data from ChEMBL document CHEMBL4033704, “Discovery, synthesis, and structure-activity relations of 3,4-dihydro-1H-spiro(naphthalene-2,2'-piperidin)-1-ones as potassium-competitive acid blockers” (Bioorg Med Chem, 2017).

Columns and labels:
[1] = Inhibition of potassium-stimulated hydrogen potassium ATPase in pig gastric mucosal microsomal fraction assessed as reduction in liberated inorganic phosphate level after 30 mins in presence of KCl by malachite green staining based colorimetric method; parameters: species or system Sus scrofa
In short: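 Gastric mucosal microsomal fraction prepared from pig stomach; assay run at pH 6.5. Inhibition expressed as percent of K⁺-stimulated H⁺,K⁺-ATPase activity in control. IC50 obtained by sigmoidal dose-response fitting.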

Sus scrofa = species: Sus scrofa; assay: Selectivity ratio of IC50 for sodium and potassium-activated sodium potassium ATPase in porcine cerebral cortex to IC50 for potassium-stimulated hydrogen potassium ATPase in pig gastric mucosal microsomal fraction
[2] = AUC (0 to 24 hrs) in Jcl:Sprague-Dawley rat plasma at 0.2 mg/kg, iv by LC/MS/MS analysis; format: ADME, organism-based; parameters: time < 24 hr, dose 0.2 mg/kg, route intravenous
In short: (§1)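 Rats dosed intravenously at 0.2 mg/kg, given as free compound. Blood and stomach sampled 10 min, 1, 4 and 24 h after dosing. Compound levels measured by LC/MS/MS. AUC0-24h calculated from these four time points (plasma ng·h/mL, stomach ng·h/g).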

Stomach = assay: AUC (0 to 24 hrs) in Jcl:Sprague-Dawley rat stomach at 0.2 mg/kg, iv by LC/MS/MS analysis; format: ADME, organism-based; parameters: dose 0.2 mg/kg, time < 24 hr, route intravenous; conditions: in vivo; in short: as §1
[3] = Inhibition of sodium and potassium-activated sodium potassium ATPase in porcine cerebral cortex assessed as reduction in liberated inorganic phosphate level after 30 mins in presence of sodium and potassium by malachite green staining based colorimetric method; parameters: species or system Sus scrofa
Rattus norvegicus [4] = assay: Inhibition of histamine-stimulated gastric acid secretion in Jcl:Sprague-Dawley rat at 10 mg/kg, iv pretreated for 3 mins followed by histamine.2HCl stimulation measured after 3 hrs by titration method relative to control; format: functional
Rattus norvegicus [5] = assay: Inhibition of histamine-stimulated gastric acid secretion in Jcl:Sprague-Dawley rat at 1 mg/kg, iv pretreated for 3 mins followed by histamine.2HCl stimulation measured after 3 hrs by titration method relative to control; format: functional
In short: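 Anesthetized rats given compound intravenously at 1, 3 or 10 mg/kg, then histamine. Gastric contents collected and centrifuged at 3000 rpm for 10 min; volume measured. Acid concentration determined by automatic titration to pH 7.0 with 0.1 mol/L NaOH. Total acid output over 3 h (μEq/3 h) compared against vehicle to give percent inhibition.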

[6] = Lipophilicity, log D of the compound; format: physicochemical; conditions: octanol/water
Rattus norvegicus [7] = assay: Inhibition of histamine-induced acid secretion in rat assessed as increase in pH of gastric perfusate at 3 mg/kg, iv measured after 5 hrs; format: functional
In short: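 Anesthetized rats given intravenous infusion of histamine 2HCl via cervical vein at 8 mg/kg/h; gastric perfusate pH monitored. Once pH stabilized, test compound or vehicle given intravenously. Perfusate pH then recorded for 5 h after dosing.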

SMILES	IC50 [1]	further results
COc1ccc2c(c1)CCC1(CCCCN1CCc1c(C)cc(C)cc1C)C2=O (configuration not stated)	140 nM	–
COc1ccc2c(c1)C(=O)C1(CCCCN1CCc1ccccc1C)CC2 (racemic)	270 nM	–
O=C1c2cccc3[nH]cc(c23)CC12CCCCN2CCc1ccccc1 (configuration not stated)	1600 nM	Ratio IC50 (Sus scrofa): > 100; AUC(0-t) at 24 h [2]: 71 ng·h/mL; AUC (Stomach): 1171 ng·h/g; IC50 [3]: > 10 µM; inhibition in vivo at 10 mg/kg (Rattus norvegicus [4]): 71%
COc1ccc2c(c1)CCC1(CCCCN1Cc1ccccc1)C2=O (configuration not stated)	> 10000 nM	–
COc1ccc2c(c1)CCC1(CCCCN1C(=O)Cc1ccccc1)C2=O (configuration not stated)	> 10000 nM	–
COc1ccc2c(c1)CCC1(CCCCN1CCc1ccccc1)C2=O (configuration not stated)	290 nM	–
COc1ccc2c(c1)CC[C@@]1(CCCCN1CCc1ccccc1C)C2=O.Cl	46 nM	AUC(0-t) at 24 h [2]: 74 ng·h/mL; AUC (Stomach): 3035 ng·h/g; inhibition in vivo at 1 mg/kg (Rattus norvegicus [5]): 87%; IC50 [3]: > 10 µM
COc1ccc2c(c1)CC[C@@]1(CCCCN1CCc1ccc(F)cc1)C2=O	64 nM	–
COc1cccc(CCN2CCCC[C@@]23CCc2cc(OC)ccc2C3=O)c1	1100 nM	–
COc1ccc2c(c1)CCC1(CCCCN1CCCCc1ccccc1)C2=O (configuration not stated)	> 10000 nM	–
COc1ccc2c(c1)CC[C@@]1(CCCCN1CCc1ccccc1F)C2=O	160 nM	–
O=C1c2ccccc2CCC12CCCCN2CCc1ccccc1 (configuration not stated)	1000 nM	–
COc1ccc2c(c1)CC[C@]1(CCCCN1CCc1ccc(F)cc1)C2=O	> 10000 nM	–
COc1ccc2c(c1)CCC1(CCCCN1CCc1ccccc1Cl)C2=O (configuration not stated)	170 nM	–
COc1ccc2c(c1)CCC1(CCCCN1CC(C)c1ccccc1)C2=O (configuration not stated)	300 nM	–
CC(=O)Nc1ccc2c(c1)CC[C@]1(CCCCN1CCc1ccccc1C)C2=O	> 10000 nM	–
COc1ccc2c(c1)CCC1(CCCCN1CCCc1ccccc1)C2=O (configuration not stated)	890 nM	–

SMILES	IC50 [1]	further results
COc1ccc2c(c1)CCC1(CCCCN1CC(=O)c1ccccc1)C2=O (configuration not stated)	> 10000 nM	–
COc1ccc2c(c1)CCC1(CCCCN1CCc1ccc(F)cc1)C2=O (configuration not stated)	87 nM	–
CC(=O)Nc1ccc2c(c1)CCC1(CCCCN1CCc1ccccc1C)C2=O (racemic)	45 nM	–
COc1ccc2c(c1)CC[C@@]1(CCCCN1CCc1cccc(F)c1)C2=O	370 nM	–
Cc1ccccc1CCN1CCCCC12CCc1cc(C#N)ccc1C2=O (racemic)	> 10000 nM	–
COc1ccc(CCN2CCCC[C@@]23CCc2cc(OC)ccc2C3=O)cc1	1800 nM	–
COc1ccc2c(c1)CCC1(CCCCN1CCc1ccc(F)cc1C)C2=O (configuration not stated)	57 nM	–
COc1cccc2c1C(=O)C1(CCCCN1CCc1ccccc1C)CC2 (configuration not stated)	290 nM	–
COc1ccc2c(c1)CC[C@@]1(CCCCN1CCc1ccccc1OC)C2=O	83 nM	–
COc1ccc2c(c1)CC[C@]1(CCCCN1CCc1ccccc1C)C2=O	> 10000 nM	–
COc1cccc2c1CCC1(CCCCN1CCc1ccccc1C)C2=O (configuration not stated)	300 nM	–
COc1ccc2c(c1)CCC1(CCCCN1c1ccccc1)C2=O (configuration not stated)	> 10000 nM	–
Cc1ccccc1CCN1CCCCC12CCc1ccccc1C2=O (racemic)	290 nM	–
Cc1ccccc1CCN1CCCCC12CCc1cc(-c3ccccc3)ccc1C2=O (racemic)	> 10000 nM	–
COc1ccc2c(c1)CCC1(CCCCN1CCc1ccccc1C)C2=O (configuration not stated)	82 nM	–
CC(=O)Nc1ccc2c(c1)CC[C@@]1(CCCCN1CCc1ccccc1C)C2=O	31 nM	logD [6]: 3.56; AUC(0-t) at 24 h [2]: 68 ng·h/mL; AUC (Stomach): 15131 ng·h/g; pH (Rattus norvegicus [7]): 6; inhibition in vivo at 1 mg/kg (Rattus norvegicus [5]): 95%
